Assays:
[1] = test system: Proto-oncogene tyrosine-protein kinase receptor Ret (Homo sapiens), P07949 [V804M]; assay: Inhibition of RET V804M mutant (unknown origin) using [gamma-33P]ATP assessed as residual activity at 3 uM
[2] = test system: Platelet-derived growth factor receptor alpha (Homo sapiens), P16234 [V561D]; assay: Inhibition of PDGFRa V561D mutant (unknown origin) using [gamma-33P]ATP assessed as residual activity at 3 uM
[3] = target: Serine/threonine-protein kinase PAK 6 (Homo sapiens) (UniProt Q9NQU5); assay: Inhibition of PAK6 (unknown origin) using [gamma-33P]ATP assessed as residual activity at 3 uM
[4] = target: Ribosomal protein S6 kinase beta-1 (Homo sapiens) (UniProt P23443); assay: Inhibition of P70S6K (unknown origin) using [gamma-33P]ATP assessed as residual activity at 3 uM
[5] = target: Serine/threonine-protein kinase mTOR (Homo sapiens) (UniProt P42345); assay: Inhibition of mTOR (unknown origin) using [gamma-33P]ATP assessed as residual activity at 3 uM
[6] = target: Misshapen-like kinase 1 (Homo sapiens) (UniProt Q8N4C8); assay: Inhibition of MINK (unknown origin) using [gamma-33P]ATP assessed as residual activity at 3 uM
How it was run: (§1)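 Contract radiometric panel screen of 288 kinases (261 wild-type, 27 mutant). Inhibition was read by [gamma-33P]ATP radioactivity incorporation.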

[7] = target: Serine/threonine-protein kinase MARK1 (Homo sapiens) (UniProt Q9P0L2); assay: Inhibition of MARK1 (unknown origin) using [gamma-33P]ATP assessed as residual activity at 3 uM; how it was run: as §1
[8] = target: Casein kinase II subunit alpha' (Homo sapiens) (UniProt P19784); assay: Inhibition of CK2a2 (unknown origin) using [gamma-33P]ATP assessed as residual activity at 3 uM
How it was run: (§2)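 Reaction Biology HotSpot radiometric profiling panel of 288 kinases (261 wild-type, 27 mutant). Kinase activity was read out by incorporation of [γ-33P]ATP.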

[9] = target: Serine/threonine-protein kinase Chk1 (Homo sapiens) (UniProt O14757); assay: Inhibition of CHK1 (unknown origin) using [gamma-33P]ATP assessed as residual activity at 3 uM
How it was run: (§3)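 Radiometric profiling across 288 kinases (261 wild-type, 27 mutant), run as an outsourced service. Inhibition read out as [gamma-33P]ATP incorporation into substrate.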

[10] = target: Cyclin-dependent kinase 7/ cyclin H (Homo sapiens) (UniProt P51946+P50613); assay: Inhibition of CDK7/cyclin H/MNAT1 (unknown origin) using [gamma-33P]ATP assessed as residual activity at 3 uM; assay type: protein-complex assay; how it was run: as §3
[11] = target: Protein-tyrosine kinase 6 (Homo sapiens) (UniProt Q13882); assay: Inhibition of BRK (unknown origin) using [gamma-33P]ATP assessed as residual activity at 3 uM; how it was run: as §3
[12] = target: Serine/threonine-protein kinase B-raf (Homo sapiens) (UniProt P15056); assay: Inhibition of BRAF (unknown origin) using [gamma-33P]ATP assessed as residual activity at 3 uM; how it was run: as §3
[13] = target: Tyrosine-protein kinase Lyn (Homo sapiens) (UniProt P07948); assay: Inhibition of LYN-B (unknown origin) using [gamma-33P]ATP assessed as residual activity at 3 uM
How it was run: (§4)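 Radiometric kinase profiling service covering 288 kinases (261 wild-type, 27 mutant). Inhibition was read as incorporation from [γ-³³P]ATP.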

[14] = target: Aurora kinase B (Homo sapiens) (UniProt Q96GD4); assay: Inhibition of Aurora B (unknown origin) using [gamma-33P]ATP assessed as residual activity at 3 uM; how it was run: as §3
[15] = target: Insulin receptor (Homo sapiens) (UniProt P06213); assay: Inhibition of IR (unknown origin) using [gamma-33P]ATP assessed as residual activity at 3 uM; how it was run: as §4
[16] = target: Serine/threonine-protein kinase TAO2 (Homo sapiens) (UniProt Q9UL54); assay: Inhibition of TAOK2 (unknown origin) using [gamma-33P]ATP assessed as residual activity at 3 uM
[17] = target: Macrophage-stimulating protein receptor (Homo sapiens) (UniProt Q04912); assay: Inhibition of RON (unknown origin) using [gamma-33P]ATP assessed as residual activity at 3 uM
[18] = target: Rho-associated protein kinase 2 (Homo sapiens) (UniProt O75116); assay: Inhibition of ROCK2 (unknown origin) using [gamma-33P]ATP assessed as residual activity at 3 uM
[19] = target: G protein-coupled receptor kinase 6 (Homo sapiens) (UniProt P43250); assay: Inhibition of GRK6 (unknown origin) using [gamma-33P]ATP assessed as residual activity at 3 uM; how it was run: as §4
[20] = target: G protein-coupled receptor kinase 3 (Homo sapiens) (UniProt P35626); assay: Inhibition of GRK3 (unknown origin) using [gamma-33P]ATP assessed as residual activity at 3 uM; how it was run: as §4
[21] = target: Beta-adrenergic receptor kinase 1 (Homo sapiens) (UniProt P25098); assay: Inhibition of GRK2 (unknown origin) using [gamma-33P]ATP assessed as residual activity at 3 uM; how it was run: as §4
[22] = target: Macrophage colony-stimulating factor 1 receptor (Homo sapiens) (UniProt P07333); assay: Inhibition of FMS (unknown origin) using [gamma-33P]ATP assessed as residual activity at 3 uM; how it was run: as §4
[23] = target: Receptor-type tyrosine-protein kinase FLT3 (Homo sapiens) (UniProt P36888); assay: Inhibition of FLT3 (unknown origin) using [gamma-33P]ATP assessed as residual activity at 3 uM; how it was run: as §4
[24] = target: Mitogen-activated protein kinase 1 (Homo sapiens) (UniProt P28482); assay: Inhibition of ERK2 (unknown origin) using [gamma-33P]ATP assessed as residual activity at 3 uM; how it was run: as §2
[25] = target: Ephrin type-B receptor 1 (Homo sapiens) (UniProt P54762); assay: Inhibition of EPHB1 (unknown origin) using [gamma-33P]ATP assessed as residual activity at 3 uM; how it was run: as §2
[26] = target: Serine/threonine-protein kinase PLK3 (Homo sapiens) (UniProt Q9H4B4); assay: Inhibition of PLK3 (unknown origin) using [gamma-33P]ATP assessed as residual activity at 3 uM
[27] = target: Protein kinase C gamma type (Homo sapiens) (UniProt P05129); assay: Inhibition of PKCgamma (unknown origin) using [gamma-33P]ATP assessed as residual activity at 3 uM
[28] = target: Myotonin-protein kinase (Homo sapiens) (UniProt Q09013); assay: Inhibition of DMPK (unknown origin) using [gamma-33P]ATP assessed as residual activity at 3 uM; how it was run: as §2
[29] = target: Serine/threonine-protein kinase DCLK2 (Homo sapiens) (UniProt Q8N568); assay: Inhibition of DCAMKL2 (unknown origin) using [gamma-33P]ATP assessed as residual activity at 3 uM; how it was run: as §2
[30] = target: Death-associated protein kinase 1 (Homo sapiens) (UniProt P53355); assay: Inhibition of DAPK1 (unknown origin) using [gamma-33P]ATP assessed as residual activity at 3 uM; how it was run: as §2
[31] = target: Phosphorylase b kinase gamma catalytic chain, liver/testis isoform (Homo sapiens) (UniProt P15735); assay: Inhibition of PHKg2 (unknown origin) using [gamma-33P]ATP assessed as residual activity at 3 uM

Chain of G protein-coupled receptor kinase 6 (Homo sapiens) (P43250 whole entry, looked up): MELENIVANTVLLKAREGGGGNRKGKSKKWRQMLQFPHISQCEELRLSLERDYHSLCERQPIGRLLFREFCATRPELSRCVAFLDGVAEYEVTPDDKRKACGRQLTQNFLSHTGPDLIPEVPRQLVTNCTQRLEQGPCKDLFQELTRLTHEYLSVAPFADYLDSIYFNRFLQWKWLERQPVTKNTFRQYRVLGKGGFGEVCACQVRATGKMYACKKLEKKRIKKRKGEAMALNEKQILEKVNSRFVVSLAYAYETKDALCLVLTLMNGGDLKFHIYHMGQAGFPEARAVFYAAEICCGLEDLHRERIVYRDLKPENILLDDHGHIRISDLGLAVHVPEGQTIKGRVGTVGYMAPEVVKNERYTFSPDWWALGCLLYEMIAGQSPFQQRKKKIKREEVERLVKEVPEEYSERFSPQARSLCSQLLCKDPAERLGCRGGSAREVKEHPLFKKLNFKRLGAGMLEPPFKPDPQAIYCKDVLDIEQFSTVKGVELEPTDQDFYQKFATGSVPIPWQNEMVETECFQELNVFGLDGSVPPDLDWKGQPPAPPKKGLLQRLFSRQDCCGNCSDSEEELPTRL
Chain of Casein kinase II subunit alpha' (Homo sapiens) (P19784 whole entry, looked up): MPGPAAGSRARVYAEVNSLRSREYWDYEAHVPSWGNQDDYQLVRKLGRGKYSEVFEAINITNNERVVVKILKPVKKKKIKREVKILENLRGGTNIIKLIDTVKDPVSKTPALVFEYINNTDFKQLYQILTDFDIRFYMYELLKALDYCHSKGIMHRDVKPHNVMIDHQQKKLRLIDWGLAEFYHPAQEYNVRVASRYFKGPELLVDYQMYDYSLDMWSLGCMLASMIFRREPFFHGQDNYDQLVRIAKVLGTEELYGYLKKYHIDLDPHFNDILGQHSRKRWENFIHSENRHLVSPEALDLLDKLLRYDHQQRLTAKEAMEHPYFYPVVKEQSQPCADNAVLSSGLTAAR
Chain of Insulin receptor (Homo sapiens) (P06213 28-758 limits assumed): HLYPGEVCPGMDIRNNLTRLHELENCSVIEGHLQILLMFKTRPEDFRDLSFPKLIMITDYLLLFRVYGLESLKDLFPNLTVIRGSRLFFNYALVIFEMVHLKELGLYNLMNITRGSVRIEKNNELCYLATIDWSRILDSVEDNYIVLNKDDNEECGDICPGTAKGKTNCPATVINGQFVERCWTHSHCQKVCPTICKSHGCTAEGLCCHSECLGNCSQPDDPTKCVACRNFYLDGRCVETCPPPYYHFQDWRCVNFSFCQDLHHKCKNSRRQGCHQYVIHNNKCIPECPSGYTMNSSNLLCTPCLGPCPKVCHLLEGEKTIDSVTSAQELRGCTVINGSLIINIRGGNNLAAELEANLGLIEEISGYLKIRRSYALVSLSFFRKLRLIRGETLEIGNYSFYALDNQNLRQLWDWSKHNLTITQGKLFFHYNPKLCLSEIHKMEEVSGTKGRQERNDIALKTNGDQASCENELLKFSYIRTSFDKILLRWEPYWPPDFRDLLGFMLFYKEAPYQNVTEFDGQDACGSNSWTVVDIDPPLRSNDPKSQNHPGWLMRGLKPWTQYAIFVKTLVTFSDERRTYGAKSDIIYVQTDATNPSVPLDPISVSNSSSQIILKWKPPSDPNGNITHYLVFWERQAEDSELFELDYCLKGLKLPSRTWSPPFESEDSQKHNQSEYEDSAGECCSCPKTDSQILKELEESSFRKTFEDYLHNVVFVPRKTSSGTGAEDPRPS
Chain of Insulin receptor (Homo sapiens) (P06213 763-1382 limits assumed): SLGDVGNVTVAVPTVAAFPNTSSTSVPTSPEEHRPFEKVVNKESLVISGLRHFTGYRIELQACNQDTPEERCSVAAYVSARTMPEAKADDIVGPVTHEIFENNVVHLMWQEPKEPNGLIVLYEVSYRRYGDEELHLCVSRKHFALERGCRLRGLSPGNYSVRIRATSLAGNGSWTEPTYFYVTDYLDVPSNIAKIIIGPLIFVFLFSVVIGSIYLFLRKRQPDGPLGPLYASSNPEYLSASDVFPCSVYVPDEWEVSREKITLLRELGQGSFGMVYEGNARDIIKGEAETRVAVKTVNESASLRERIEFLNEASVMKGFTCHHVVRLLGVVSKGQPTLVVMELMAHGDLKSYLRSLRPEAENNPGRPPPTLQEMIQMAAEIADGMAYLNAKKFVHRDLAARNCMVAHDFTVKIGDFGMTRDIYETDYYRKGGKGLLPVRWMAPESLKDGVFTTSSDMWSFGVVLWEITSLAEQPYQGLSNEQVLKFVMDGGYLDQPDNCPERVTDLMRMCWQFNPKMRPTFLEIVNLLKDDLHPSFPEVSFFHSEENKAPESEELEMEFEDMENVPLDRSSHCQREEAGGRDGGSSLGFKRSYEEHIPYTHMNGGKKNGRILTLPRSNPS
Chain of Serine/threonine-protein kinase PAK 6 (Homo sapiens) (Q9NQU5 whole entry, looked up): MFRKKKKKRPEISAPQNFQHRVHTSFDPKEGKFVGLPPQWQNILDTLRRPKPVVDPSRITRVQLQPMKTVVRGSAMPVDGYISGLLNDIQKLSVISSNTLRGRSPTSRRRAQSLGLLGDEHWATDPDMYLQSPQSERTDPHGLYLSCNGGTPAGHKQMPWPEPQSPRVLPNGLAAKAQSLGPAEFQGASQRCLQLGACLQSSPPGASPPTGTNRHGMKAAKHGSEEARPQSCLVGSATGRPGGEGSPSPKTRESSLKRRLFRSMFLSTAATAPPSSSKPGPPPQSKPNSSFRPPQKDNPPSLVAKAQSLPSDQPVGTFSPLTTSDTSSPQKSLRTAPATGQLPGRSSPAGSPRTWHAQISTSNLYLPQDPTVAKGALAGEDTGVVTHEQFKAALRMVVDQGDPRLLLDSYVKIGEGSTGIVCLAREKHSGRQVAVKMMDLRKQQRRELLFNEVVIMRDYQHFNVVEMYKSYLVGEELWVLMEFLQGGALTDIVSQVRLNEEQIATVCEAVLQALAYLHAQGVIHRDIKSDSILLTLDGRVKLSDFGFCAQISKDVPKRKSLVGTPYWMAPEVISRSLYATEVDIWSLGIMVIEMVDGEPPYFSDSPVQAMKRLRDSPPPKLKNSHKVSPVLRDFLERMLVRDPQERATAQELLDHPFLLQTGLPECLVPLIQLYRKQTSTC
Chain of Ephrin type-B receptor 1 (Homo sapiens) (P54762 whole entry): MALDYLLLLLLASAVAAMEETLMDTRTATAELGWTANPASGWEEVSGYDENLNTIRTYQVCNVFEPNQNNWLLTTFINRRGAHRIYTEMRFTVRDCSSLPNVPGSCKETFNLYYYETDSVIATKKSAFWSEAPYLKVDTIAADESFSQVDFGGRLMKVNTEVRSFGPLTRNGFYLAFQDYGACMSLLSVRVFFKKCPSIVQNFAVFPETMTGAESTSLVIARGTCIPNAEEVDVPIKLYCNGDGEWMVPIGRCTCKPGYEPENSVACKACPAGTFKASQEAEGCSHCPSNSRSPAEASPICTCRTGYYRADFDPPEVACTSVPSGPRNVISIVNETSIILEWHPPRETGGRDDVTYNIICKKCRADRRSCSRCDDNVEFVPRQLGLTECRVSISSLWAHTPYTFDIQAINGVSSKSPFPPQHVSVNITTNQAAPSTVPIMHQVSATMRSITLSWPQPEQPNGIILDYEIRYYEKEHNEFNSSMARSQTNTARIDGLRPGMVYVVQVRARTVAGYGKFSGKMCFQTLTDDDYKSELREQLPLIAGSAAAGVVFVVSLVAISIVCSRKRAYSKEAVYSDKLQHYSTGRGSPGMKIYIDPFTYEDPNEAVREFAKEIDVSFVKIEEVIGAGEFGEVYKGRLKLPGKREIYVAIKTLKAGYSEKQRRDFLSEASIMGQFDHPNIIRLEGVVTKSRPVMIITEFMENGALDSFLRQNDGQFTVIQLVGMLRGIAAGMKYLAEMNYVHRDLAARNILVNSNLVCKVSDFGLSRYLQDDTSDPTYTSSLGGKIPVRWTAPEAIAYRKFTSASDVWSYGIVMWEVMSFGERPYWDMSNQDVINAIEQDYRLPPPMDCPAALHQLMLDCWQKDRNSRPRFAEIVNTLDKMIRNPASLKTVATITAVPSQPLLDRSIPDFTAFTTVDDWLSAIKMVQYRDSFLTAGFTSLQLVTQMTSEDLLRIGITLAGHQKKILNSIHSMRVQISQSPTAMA
Chain of G protein-coupled receptor kinase 3 (Homo sapiens) (P35626 whole entry): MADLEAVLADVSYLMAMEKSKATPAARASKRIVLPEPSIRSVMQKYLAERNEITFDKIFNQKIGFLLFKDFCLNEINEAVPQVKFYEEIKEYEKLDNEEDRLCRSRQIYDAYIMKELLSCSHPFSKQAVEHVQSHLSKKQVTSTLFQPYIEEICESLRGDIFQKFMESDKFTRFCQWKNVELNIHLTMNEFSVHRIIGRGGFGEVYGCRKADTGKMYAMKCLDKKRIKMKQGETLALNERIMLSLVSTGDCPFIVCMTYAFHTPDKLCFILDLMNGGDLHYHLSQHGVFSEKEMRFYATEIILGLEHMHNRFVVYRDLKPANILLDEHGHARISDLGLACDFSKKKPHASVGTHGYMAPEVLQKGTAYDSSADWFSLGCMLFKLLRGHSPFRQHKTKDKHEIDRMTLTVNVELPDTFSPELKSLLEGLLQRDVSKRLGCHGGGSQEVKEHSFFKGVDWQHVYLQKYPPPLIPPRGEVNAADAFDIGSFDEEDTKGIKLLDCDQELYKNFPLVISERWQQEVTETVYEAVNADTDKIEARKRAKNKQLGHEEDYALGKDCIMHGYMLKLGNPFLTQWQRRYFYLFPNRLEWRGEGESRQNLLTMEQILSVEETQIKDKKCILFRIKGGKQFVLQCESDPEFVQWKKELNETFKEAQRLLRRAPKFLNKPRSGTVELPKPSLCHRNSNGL
Chain of Aurora kinase B (Homo sapiens) (Q96GD4 whole entry): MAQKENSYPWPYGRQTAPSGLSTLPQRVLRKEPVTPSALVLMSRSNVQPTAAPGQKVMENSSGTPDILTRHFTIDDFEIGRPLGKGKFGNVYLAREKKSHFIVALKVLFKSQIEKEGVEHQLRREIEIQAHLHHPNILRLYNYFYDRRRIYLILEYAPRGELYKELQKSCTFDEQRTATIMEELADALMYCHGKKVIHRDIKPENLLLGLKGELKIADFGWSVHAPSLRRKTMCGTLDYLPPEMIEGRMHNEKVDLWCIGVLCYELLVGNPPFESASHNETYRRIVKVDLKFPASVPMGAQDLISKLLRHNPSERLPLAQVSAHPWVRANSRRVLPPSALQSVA

`CCc1ccc(-c2ccc3c(c2)-c2[nH]ncc2S(=O)(=O)N3C)cc1` showed an Activity [1] of 91%, an Activity [2] of 81% and an Activity [3] of 97%. The Activity [4] was 95%, the Activity [5] was 100% and the Activity [6] was 55%. It also gave an Activity [7] of 94%, an Activity [8] of 53% and an Activity [9] of 81%. It also gave an Activity [10] of 97%, an Activity [11] of 73% and an Activity [12] of 98%. It also gave an Activity [13] of 78%, an Activity [14] of 86% and an Activity [15] of 94%. It also gave an Activity [16] of 100%, an Activity [17] of 98% and an Activity [18] of 94%. The Activity [19] was 97%, the Activity [20] was 93% and the Activity [21] was 98%. For the same compound, the Activity [22] was 96%, the Activity [23] was 53% and the Activity [24] was 93%. It also gave an Activity [25] of 80%, an Activity [26] of 105% and an Activity [27] of 96%. It also gave an Activity [28] of 103%, an Activity [29] of 101% and an Activity [30] of 94%. For the same compound, the Activity [31] was 85%.
